Results published in BindingDB's records for doi:10.1021/acsmedchemlett.0c00544 (Peking University Health Science Center, 2021).

How the values were obtained:
[1] = biological target: T1, Signal transducer and activator of transcription 3 (Homo sapiens, UniProt P40763); assay: Inhibition of IL-6 induced STAT3 transcriptional activity in human HEK-Blue IL-6 cells assessed as secreted embryonic alkaline phosphatase reporter gene expression measured after 20 hrs by microplate reader
Outline: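 HEK-Blue IL-6 reporter cells were treated for 20 h. IL-6/JAK/STAT3 pathway activity was quantified from secreted SEAP using a detection reagent, with parallel MTT viability. Values are averages of three independent experiments.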

[2] = biological target: T1, Signal transducer and activator of transcription 3; assay: Inhibition of IL-6 induced STAT3 transcriptional activity in human HEK-Blue IL-6 cells assessed as secreted embryonic alkaline phosphatase reporter gene expression by microplate reader
Outline: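 HEK-Blue IL-6 reporter cells were treated for 20 h, and STAT3 pathway activity was quantified from secreted SEAP using a detection reagent. […] Values are averages of three independent experiments.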

T1 sequence (P40763 whole entry): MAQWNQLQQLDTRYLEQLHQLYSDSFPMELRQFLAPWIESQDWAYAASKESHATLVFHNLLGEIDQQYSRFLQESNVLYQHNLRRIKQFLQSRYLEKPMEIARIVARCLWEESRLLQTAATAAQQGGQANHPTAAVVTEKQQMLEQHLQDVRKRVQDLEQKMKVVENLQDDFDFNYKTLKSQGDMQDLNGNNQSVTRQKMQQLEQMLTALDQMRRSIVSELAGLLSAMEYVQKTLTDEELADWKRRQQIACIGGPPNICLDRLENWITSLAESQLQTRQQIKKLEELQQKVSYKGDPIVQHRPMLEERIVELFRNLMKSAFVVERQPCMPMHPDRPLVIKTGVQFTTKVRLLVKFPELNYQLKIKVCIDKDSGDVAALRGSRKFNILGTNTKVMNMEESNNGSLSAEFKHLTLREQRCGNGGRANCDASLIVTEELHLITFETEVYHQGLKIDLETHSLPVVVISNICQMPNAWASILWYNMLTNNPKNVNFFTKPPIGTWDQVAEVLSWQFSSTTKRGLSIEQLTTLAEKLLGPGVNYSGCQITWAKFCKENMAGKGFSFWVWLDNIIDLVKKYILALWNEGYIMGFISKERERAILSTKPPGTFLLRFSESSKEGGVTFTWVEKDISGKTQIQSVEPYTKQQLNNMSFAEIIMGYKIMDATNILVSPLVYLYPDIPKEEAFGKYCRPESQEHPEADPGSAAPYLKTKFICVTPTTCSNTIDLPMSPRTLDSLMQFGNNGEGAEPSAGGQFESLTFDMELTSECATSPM

Row | Compound | IC50 [1] | IC50 [2]
1 | C[C@H](NC(=O)/C(C#N)=C/c1cccc(Br)n1)c1ccccc1 [Wp 1066] | 2.5 µM | 1.79 µM
2 | CC(=O)Oc1ccccc1C(=O)Nc1ncc([N+](=O)[O-])s1 [Alinia] | 9.8 µM | 9.98 µM
